# Laboratory results: ChEMBL document CHEMBL1139574, “Synthesis and biological evaluation of novel bisphosphonates with dual activities on bone in vitro” (2005)
# How the values were obtained:
# Assay type in all cases: functional
# [1] = Inhibitory ratio of osteoclast precursor cells at concentration of 10e-7 M by staining with tartrate-resistant acid […]
# Method in brief: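 Osteoclast precursor cells plated at 5 × 10⁴ cells/well and cultured 8 days with or without bisphosphonate at 10^-7 M. Cells then TRAP-stained, and positive cells with three or more nuclei counted. Inhibitory ratio (%) = (control count − treated count)/control count × 100. Mean ± SE, n = 5.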
# Rattus norvegicus [2] = species: Rattus norvegicus; test: Proliferative activity on the of rat calvaria osteoblasts at concentration of 10e-6 M
# Method in brief: (§1)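 SD rat calvarial osteoblasts plated at 2 × 10⁴ cells/well and exposed to a range of bisphosphonate concentrations for 72 h. Proliferation read by MTT, absorbance at 492 nm. Proliferative ratio (%) = (treated − control)/control × 100. Mean ± SE, n = 3.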
# Rattus norvegicus [3] = species: Rattus norvegicus; test: Proliferative activity on the of rat calvaria osteoblasts at concentration of 10e-7 M; method in brief: as §1
# Rattus norvegicus [4] = species: Rattus norvegicus; test: Proliferative activity on the of rat calvaria osteoblasts at concentration of 10e-8 M; method in brief: as §1
# Rattus norvegicus [5] = species: Rattus norvegicus; test: Proliferative activity on the of rat calvaria osteoblasts at concentration of 10e-5 M; method in brief: as §1
# [6] = molecular target: T1, Alkaline phosphatase, tissue-nonspecific isozyme (Rattus norvegicus) (UniProt P08289); test: Inhibitory activity of Alkaline phosphatase was determined at concentration of 10e-9 M using p-nitrophenylphosphate as the substrate
# T1 sequence (whole entry): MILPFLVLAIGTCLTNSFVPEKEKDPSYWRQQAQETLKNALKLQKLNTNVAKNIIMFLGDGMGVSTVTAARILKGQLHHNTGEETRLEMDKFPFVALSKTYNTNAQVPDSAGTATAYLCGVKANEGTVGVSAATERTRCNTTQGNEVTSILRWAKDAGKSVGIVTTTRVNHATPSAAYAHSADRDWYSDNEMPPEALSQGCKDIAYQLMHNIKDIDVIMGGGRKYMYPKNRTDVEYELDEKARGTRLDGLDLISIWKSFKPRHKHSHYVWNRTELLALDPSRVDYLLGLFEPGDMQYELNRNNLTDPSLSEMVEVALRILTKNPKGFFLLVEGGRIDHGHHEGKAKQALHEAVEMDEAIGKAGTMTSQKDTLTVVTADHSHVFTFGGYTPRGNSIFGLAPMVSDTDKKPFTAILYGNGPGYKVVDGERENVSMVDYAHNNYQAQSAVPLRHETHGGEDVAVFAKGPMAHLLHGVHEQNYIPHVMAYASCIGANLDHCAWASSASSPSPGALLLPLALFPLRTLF
# Method in brief: (§2)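 Primary osteoblast-enriched cells from newborn Sprague-Dawley rat calvaria, cultured in DMEM at 37 °C under 5% CO2. Seeded at 5 × 10³ cells/well and exposed to test agent for 72 h. Alkaline phosphatase activity measured with p-nitrophenylphosphate substrate. Values normalized to viable cell number from the MTT assay. Mean ± SE, n = 5.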
# [7] = Inhibitory activity of bone gamma-carboxyglutamate (gla) protein (osteocalcin) was determined at concentration of 10e-8 M in cell lysates
# Method in brief: (§3)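 Newborn Sprague-Dawley rat calvarial osteoblast-enriched cultures seeded at 5 × 10³ cells/well and treated for 72 h. Osteocalcin measured in cell lysates by radioimmunoassay. Normalized to viable cell number from MTT. Mean ± SE, n = 5.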
# [8] = molecular target: T1, Alkaline phosphatase, tissue-nonspecific isozyme (Rattus norvegicus); test: Inhibitory activity of Alkaline phosphatase was determined at concentration of 10e-6 M using p-nitrophenylphosphate as the substrate; method in brief: as §2
# [9] = molecular target: T1, Alkaline phosphatase, tissue-nonspecific isozyme (Rattus norvegicus); test: Inhibitory activity of Alkaline phosphatase was determined at concentration of 10e-8 M using p-nitrophenylphosphate as the substrate; method in brief: as §2
# [10] = Inhibitory activity of bone gamma-carboxyglutamate (gla) protein (osteocalcin) was determined at concentration of 10e-9 M in cell lysates; method in brief: as §3
# [11] = molecular target: T1, Alkaline phosphatase, tissue-nonspecific isozyme (Rattus norvegicus); test: Inhibitory activity of Alkaline phosphatase was determined at concentration of 10e-7 M using p-nitrophenylphosphate as the substrate; method in brief: as §2
# [12] = Inhibitory activity of bone gamma-carboxyglutamate (gla) protein (osteocalcin) was determined at concentration of 10e-7 M in cell lysates; method in brief: as §3
# [13] = Inhibitory activity of bone gamma-carboxyglutamate (gla) protein (osteocalcin) was determined at concentration of 10e-6 M in cell lysates; method in brief: as §3
SMILES,inhibition at 0.1 µM [1] [%],Proliferation (Rattus norvegicus [2]) [%],Proliferation (Rattus norvegicus [3]) [%],Proliferation (Rattus norvegicus [4]) [%],Proliferation (Rattus norvegicus [5]) [%],other results
Cc1ccccc1C(=O)NCCCC(O)(P(=O)(O)O)P(=O)(O)O,30.3,–,–,–,–,–
COc1cccc(C(=O)NCCCC(O)(P(=O)([O-])O)P(=O)([O-])O)c1.[Na+].[Na+],34.2,-5.5,-12.4,3.7,0.7,–
COc1cccc(C(=O)NCCC(O)(P(=O)([O-])O)P(=O)([O-])O)c1.[Na+].[Na+],26.9,7.1,-5.5,0.6,8.9,–
COc1cccc(C(=O)NCCC(O)(P(=O)([O-])O)P(=O)([O-])O)c1OC.[Na+].[Na+],68.1,47.4,74.4,26.6,35.2,Activity [6]: 0.56; Activity [7]: 4.73; Activity [8]: 3.6; Activity [9]: 0.75; Activity [10]: 4.07; Activity [11]: 2.15; Activity [12]: 8.63; Activity [13]: 11.7
COc1ccc(C(=O)NCCCCCC(O)(P(=O)(O)O)P(=O)(O)O)cc1,39,–,–,–,–,–
O=C(NCCC(O)(P(=O)(O)O)P(=O)(O)O)c1ccccc1,9.5,–,–,–,–,–
O=C(NCCCC(O)(P(=O)(O)O)P(=O)(O)O)c1ccccc1,35.6,–,–,–,–,–
Cc1ccc(C(=O)NCCC(O)(P(=O)(O)O)P(=O)(O)O)cc1,30.4,–,–,–,–,–
COc1cc([N+](=O)[O-])cc(C(=O)NCCC(O)(P(=O)([O-])O)P(=O)([O-])O)c1OC.[Na+].[Na+],64.4,-1.5,21.4,-0.8,17.7,–
O=C(NCCC(O)(P(=O)([O-])O)P(=O)([O-])O)c1ccc2c(c1)OCO2.[Na+].[Na+],60.2,-8.3,-7.3,-0.2,9.3,–
O=C(NCCCCCC(O)(P(=O)(O)O)P(=O)(O)O)c1cccc(Cl)c1,15.9,–,–,–,–,–
Cc1ccccc1C(=O)NCCCCCC(O)(P(=O)(O)O)P(=O)(O)O,9.4,–,–,–,–,–
